Measurements of several laboratories.
Protocols differ between the studies behind these lines.
MAOB: Amine oxidase [flavin-containing] B (MAOB, Homo sapiens, UniProt P27338)
CHRM4: Muscarinic acetylcholine receptor M4 (CHRM4, Homo sapiens, UniProt P08173)
CA9: Carbonic anhydrase 9 (CA9, Homo sapiens, UniProt Q16790)
Adora1: Adenosine receptor A1 (Adora1, Rattus norvegicus, UniProt P25099)

The inhibition of `COc1ccc(C=NNC(=O)Cn2cnc3ccccc32)c(O)c1` is reported as 65% (MAOB; enzyme activity, inhibitor, fluorescence; 1 µM).
`O=C(c1ccc(Cl)cc1)N(Cc1ccccc1)C1CCCCC1` has an inhibition of -0.7% (Histamine H1 receptor (HRH1, Homo sapiens, UniProt P35367); cell-free assay; 10 µM).
`COc1cc(-c2cc(-c3ccc(N4CCNCC4)cc3)cnc2C)cc(OC)c1OC` has an inhibition of 1% (Dual specificity tyrosine-phosphorylation-regulated kinase 4 (DYRK4, Homo sapiens, UniProt Q9NR20); enzyme activity, inhibitor; 1 µM).
`CCCNc1nc2ccccc2n1Cc1ccc(Cl)cc1` has an inhibition of -7.49% (CHRM4; ligand displacement; 10 µM).
`O=C1NC(=S)C(=Cc2cn(-c3ccccc3)nc2-c2ccc(Br)cc2)S1` has an inhibition of 66.2% (CA9; enzyme activity, inhibitor; 1 µM).
`CN1CCCn2c1nc1c2c(=O)n(C)c(=O)n1C` has an inhibition of 28% (Adora1; ligand displacement, radioligand; 25 µM, cell membranes).
The inhibition of `COc1cc([N+](=O)[O-])ccc1NC(=O)c1ccccc1` is reported as 14% (MAOB; enzyme activity, inhibitor; 1 µM, 20 min).
The inhibition of `Oc1cccc(Nc2nc(-c3ccc(F)cc3F)cs2)c1` is reported as -2.9% (CHRM4; cell-free assay; 10 µM).
`C=CN1CCCn2c1nc1c2c(=O)n(C)c(=O)n1C` gave an inhibition of 30% (Adora1; ligand displacement, radioligand; 25 µM, cell membranes).
For `CCOC(=O)C1CSc2[nH]c(=O)sc2C1c1cn(-c2ccccc2)nc1-c1ccc(Br)cc1` (centres unmarked), the inhibition was 91.6% (CA9; enzyme activity, inhibitor; 100 µM).
`O=C(Nc1ccccc1Cl)c1ccc([N+](=O)[O-])cc1Cl` has an inhibition of 6% (MAOB; enzyme activity, inhibitor; 1 µM, 20 min).
The inhibition of `CS(=O)(=O)Nc1cccc2cccnc12` is reported as > 21% (Lactoylglutathione lyase (GLO1, Homo sapiens, UniProt Q04760); enzyme activity, inhibitor, absorbance; 50 µM).
The inhibition of `CCOc1ccc(C(=O)Nc2ccc(OC(F)(F)F)cc2)cc1OCC` is reported as 1% (MAOB; enzyme activity, inhibitor; 1 µM, 20 min).
For `CCOC(=O)C1CSc2[nH]c(=O)sc2C1c1cn(-c2ccccc2)nc1-c1ccc(Cl)cc1` (centres unmarked), the inhibition was 86.3% (CA9; enzyme activity, inhibitor; 10 µM).
`CN(C)C1CCN(CC#Cc2nn(C3CCCC3)c3nc(NCc4ccccc4)ncc23)C1` (centres unmarked) has an inhibition of 4% (Serine/threonine-protein kinase N1 (PKN1, Homo sapiens, UniProt Q16512); enzyme activity, inhibitor, FRET; 10 µM).
With `CCOC(=O)C1CSc2[nH]c(=O)sc2C1c1cn(-c2ccccc2)nc1-c1ccc(C)cc1` (centres unmarked) the inhibition was 18.9% (CA9; enzyme activity, inhibitor; 10 nM).
For `O=C(Nc1ccc(C(F)(F)F)cc1C(F)(F)F)c1cc(Cl)ccc1O`, the inhibition was 84% (MAOB; enzyme activity, inhibitor; 1 µM, 20 min).
With `COc1cc(NC(C)=O)c(Cl)cc1C(=O)Nc1nccs1` the inhibition was 16.7% (CHRM4; cell-free assay; 10 µM).
For `O=C(Nc1ccc([N+](=O)[O-])cc1Cl)c1cc2ccccc2s1`, the inhibition was 40% (MAOB; enzyme activity, inhibitor; 1 µM, 20 min).
`CCOC(=O)C1CSc2[nH]c(=O)sc2C1c1cn(-c2ccccc2)nc1-c1ccccc1` (centres unmarked) gave an inhibition of 75.5% (CA9; enzyme activity, inhibitor; 10 µM).
For `CCCC(C)N1CCCn2c1nc1c2c(=O)n(C)c(=O)n1C` (centres unmarked), the inhibition was 19% (Adora1; ligand displacement, radioligand; 25 µM, cell membranes).
`O=C(Nc1ccccc1)c1ccc(Cl)cc1` has an inhibition of 24% (MAOB; enzyme activity, inhibitor; 1 µM, 20 min).
The inhibition of `Cc1ccc(-n2nc(C(C)(C)C)cc2NC(=O)Nc2ccc(OCCN3CCOCC3)c3ccccc23)cc1` is reported as 17% (Tyrosine-protein phosphatase non-receptor type 2 (PTPN2, Homo sapiens, UniProt P17706); enzyme activity, inhibitor; 10 µM).
`N#CC1CSc2[nH]c(=O)sc2C1c1cn(-c2ccccc2)nc1-c1ccc(Br)cc1` (centres unmarked) gave an inhibition of 28.9% (CA9; enzyme activity, inhibitor; 10 nM).
With `O=C(c1ccc(F)cc1)N(Cc1ccccc1)C1CCCCC1` the inhibition was 3% (Endothelin receptor type B (EDNRB, Homo sapiens, UniProt P24530); cell-free assay; 10 µM).
For `Cc1cc([N+](=O)[O-])ccc1NC(=O)c1cc(Cl)ccc1O`, the inhibition was 5% (MAOB; enzyme activity, inhibitor; 1 µM, 20 min).
`Cc1ccc(C(=O)Nc2ccc(S(=O)(=O)O)c3cc(S(=O)(=O)O)cc(S(=O)(=O)O)c23)cc1NC(=O)c1cccc(NC(=O)Nc2cccc(C(=O)Nc3cc(C(=O)Nc4ccc(S(=O)(=O)O)c5cc(S(=O)(=O)O)cc(S(=O)(=O)O)c45)ccc3C)c2)c1` gave an inhibition of 85% (NAD-dependent protein deacylase sirtuin-5, mitochondrial (SIRT5, Homo sapiens, UniProt Q9NXA8); enzyme activity, inhibitor; 100 µM).
`O=c1c2ccccc2c(Cc2ccc(Cl)cc2)nn1C1CCCNCC1` (centres unmarked) has an inhibition of 34% (KCNU1 (Homo sapiens, UniProt A8MYU2); ion current, inhibitor, patch clamp; HEK293; 10 µM).
`CC(C)CC(C)N1CCCn2c1nc1c2c(=O)n(C)c(=O)n1C` (centres unmarked) has an inhibition of 30% (Adora1; ligand displacement, radioligand; 25 µM, cell membranes).
For `N#Cc1ccc(NC(=O)c2ccc3c(c2)OCO3)cc1`, the inhibition was 87% (MAOB; enzyme activity, inhibitor; 1 µM, 20 min).
`CC(C)N1CCCn2c1nc1c2c(=O)n(C)c(=O)n1C` has an inhibition of 38% (Adora1; ligand displacement, radioligand; 25 µM, cell membranes).
For `CCOC(=O)C1CSc2[nH]c(=O)sc2C1c1cn(-c2ccccc2)nc1-c1ccc(OC)cc1` (centres unmarked), the inhibition was 71.4% (CA9; enzyme activity, inhibitor; 1 µM).
